Here are results for 12 compounds from ChEMBL document CHEMBL1140976, “1,2,3,4-tetrahydro-2-thioxopyrimidine analogs of combretastatin-A4” (Eur J Med Chem, 2008).

Assay type in all cases: functional, cell-based
Test [1] concerns B16. The test is described as follows: Cytotoxicity against mouse B16 cells after 72 hrs by MTT assay. Conditions: B16, 72 h. The method, boiled down: (§1)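 72-h MTT assay on murine cell lines (B16 melanoma, L1210 leukemia) grown in culture. IC50 is the compound concentration needed to reduce the cell population by 50% relative to an untreated control.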
Test [2] concerns L1210. The test is described as follows: Cytotoxicity against mouse L1210 cells after 72 hrs by MTT assay. Particulars: L1210, 72 h. The procedure, abridged:
as §1

For test [3], the system named is A10. Put plainly: Reduction of cellular microtubules in interphase rat A10 cells. The method, boiled down:
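Interphase cellular microtubules scored in A-10 aortic smooth muscle cells after exposure to compound. EC50 is the effective concentration that causes 50% loss of cellular microtubules.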

`COc1ccc(C2C=C(c3cc(OC)c(OC)c(OC)c3)NC(=S)N2)cc1OC` (stereo unspecified): the IC50 in test [1] was more than 100 µM; in test [2] it was 56.3 µM.
With `COc1ccc(OC)c(C2C=C(c3cc(OC)c(OC)c(OC)c3)NC(=S)N2)c1` (stereo unspecified), the IC50 in test [1] came to 36 µM; in test [2] it was 32 µM.
Take `COc1ccc(C2C=C(c3cc(OC)c(OC)c(OC)c3)NC(=S)N2)cc1[N+](=O)[O-]` (stereo unspecified): the IC50 in test [1] and in test [2] was more than 100 µM each time.
For the compound `COc1cc(C2=CC(c3ccc(Cl)cc3)NC(=S)N2)cc(OC)c1OC` (stereo unspecified), the IC50 in test [1] was determined as 55.5 µM; in test [2] it was 48.3 µM.
Turning to `COc1cc(C2=CC(c3cc(OC)c(OC)c(OC)c3)NC(=S)N2)cc(OC)c1OC` (stereo unspecified), the IC50 in test [1] and in test [2] was more than 100 µM each time.
`COc1cc(OC)c(C2C=C(c3cc(OC)c(OC)c(OC)c3)NC(=S)N2)c(OC)c1` (stereo unspecified): the IC50 in test [1] was found to be 6.3 µM; in test [2] it was 5.7 µM.
In the case of `COc1cc(OC)c(C2C=C(c3cc(OC)ccc3OC)NC(=S)N2)c(OC)c1` (stereo unspecified), the IC50 in test [1] is 6.1 µM; in test [2] it was 0.4 µM. In test [3], this compound returned an EC50 of 2.9 µM.
With `COc1ccc(OC)c(C2=CC(c3ccc(OC)c([N+](=O)[O-])c3)NC(=S)N2)c1` (stereo unspecified), the figures for the IC50 in test [1] and in test [2] were 42 µM and 2.2 µM, respectively.
In the case of `COc1cccc(C2C=C(c3cc(OC)c(OC)c(OC)c3)NC(=S)N2)c1` (stereo unspecified), the IC50 was 59.5 µM in test [1] and more than 100 µM in test [2].
Turning to `COc1ccc(C2C=C(c3cc(OC)c(OC)c(OC)c3)NC(=S)N2)cc1O` (stereo unspecified), the IC50 worked out at 6 µM in test [1] and 0.5 µM in test [2]. This compound showed an EC50 in test [3] of 4.4 µM.
In the case of `COc1cc(C2=CC(c3ccc([N+](=O)[O-])cc3)NC(=S)N2)cc(OC)c1OC` (stereo unspecified), the concentration for half-maximal inhibition (IC50) in test [1] and in test [2] was more than 100 µM throughout.
Consider `COc1ccc(/C=C\c2cc(OC)c(OC)c(OC)c2)cc1O` [COMBRETASTATIN A4], for which the results for the IC50 in test [1] and in test [2] were 0.003 µM and 0.002 µM, respectively.
